Each structure is given as a SMILES string. The source made the active and inactive calls. The rule behind the calls is not given here. Some results are limits rather than exact numbers.

Prostaglandin G/H synthase 1 (Homo sapiens), sequence (P23219 whole entry): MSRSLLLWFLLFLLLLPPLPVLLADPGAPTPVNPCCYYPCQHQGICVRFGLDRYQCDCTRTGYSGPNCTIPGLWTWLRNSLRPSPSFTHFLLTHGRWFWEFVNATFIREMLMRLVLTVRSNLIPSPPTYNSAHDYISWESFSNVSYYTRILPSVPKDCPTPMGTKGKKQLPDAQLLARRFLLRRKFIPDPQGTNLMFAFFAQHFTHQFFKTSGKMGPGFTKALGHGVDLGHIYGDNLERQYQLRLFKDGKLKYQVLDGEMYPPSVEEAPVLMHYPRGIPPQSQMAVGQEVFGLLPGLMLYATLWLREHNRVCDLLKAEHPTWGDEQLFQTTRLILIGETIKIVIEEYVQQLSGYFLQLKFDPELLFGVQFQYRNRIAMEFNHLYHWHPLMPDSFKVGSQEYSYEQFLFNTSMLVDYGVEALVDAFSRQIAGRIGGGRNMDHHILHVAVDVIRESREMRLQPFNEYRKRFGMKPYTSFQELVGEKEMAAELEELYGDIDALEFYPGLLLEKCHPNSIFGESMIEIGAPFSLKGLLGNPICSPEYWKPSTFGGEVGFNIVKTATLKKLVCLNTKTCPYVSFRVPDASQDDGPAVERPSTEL

In one experiment the test system is Solanum tuberosum. The experiment is described as follows: Inhibition of potato 5-LOX assessed as decrease in leukotriene production using arachidonic acid as substrate at 10 nM by enzyme immunoassay.
Settings: not given
In the case of `CC(C)c1ccc2occ(/C=C3/C(=O)N(c4c(Cl)cccc4Cl)c4ccccc43)c(=O)c2c1`, the inhibition (as a rule, the relative decrease from the control value, in per cent) is 30.1%.

`O=C1/C(=C/c2coc3ccc(Br)cc3c2=O)c2ccccc2N1c1c(Cl)cccc1Cl`: the inhibition turned out to be 25%.

`CC1=NN(c2cccc(Cl)c2)C(=O)/C1=C/c1coc2c([N+](=O)[O-])cc(F)cc2c1=O`: the inhibition stood at 8.62%.

For the next experiment, the system named is Solanum tuberosum. The experiment is described as follows: Inhibition of potato 5-LOX assessed as decrease in leukotriene production using arachidonic acid as substrate at 1 uM by enzyme immunoassay.
Settings: not given
As to `O=C1/C(=C/c2coc3ccccc3c2=O)c2ccccc2N1c1c(Cl)cccc1Cl`, the inhibition was 15.5%.

Turning to `CC(C)c1ccc2occ(/C=C3/C(=O)N(c4c(Cl)cccc4Cl)c4ccccc43)c(=O)c2c1`, the inhibition was 81%.

For `O=C1Nc2ccccc2/C1=C/c1coc2ccc(Br)cc2c1=O`, the inhibition worked out at 77.6%.

As to `CC1=NN(c2cccc(Cl)c2)C(=O)/C1=C/c1coc2c([N+](=O)[O-])cc(F)cc2c1=O`, the inhibition was determined as 46.5%.

The subject of another experiment is Solanum tuberosum. In words: Inhibition of potato 5-LOX assessed as decrease in leukotriene production using arachidonic acid as substrate at 10 uM by enzyme immunoassay.
Settings: not given
The procedure, abridged:
(§1)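 Potato 5-LOX assay in buffer with DMSO solvent control. Compounds were tested at final well concentrations of 10^-5 to 10^-8 M in duplicate. Reaction was started with arachidonic acid and the plate shaken 5 min. Chromogen was added to stop the reaction, followed by 30 min incubation and reading at 500 nm. Activity was compared with 100% initial-activity wells.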
In the case of `O=C1/C(=C/c2coc3ccccc3c2=O)c2ccccc2N1c1c(Cl)cccc1Cl`, the inhibition came to 8.62%.

On to `O=C1Nc2ccccc2/C1=C/c1coc2ccccc2c1=O`, for which the inhibition came to 74.1%.

Consider `O=C1/C(=C/c2coc3ccc(Br)cc3c2=O)c2ccccc2N1c1c(Cl)cccc1Cl`, for which the inhibition was 50%.

For another experiment, the target named is T1, Prostaglandin G/H synthase 1 (Ovis aries) (UniProt P05979).
T1 sequence (whole entry): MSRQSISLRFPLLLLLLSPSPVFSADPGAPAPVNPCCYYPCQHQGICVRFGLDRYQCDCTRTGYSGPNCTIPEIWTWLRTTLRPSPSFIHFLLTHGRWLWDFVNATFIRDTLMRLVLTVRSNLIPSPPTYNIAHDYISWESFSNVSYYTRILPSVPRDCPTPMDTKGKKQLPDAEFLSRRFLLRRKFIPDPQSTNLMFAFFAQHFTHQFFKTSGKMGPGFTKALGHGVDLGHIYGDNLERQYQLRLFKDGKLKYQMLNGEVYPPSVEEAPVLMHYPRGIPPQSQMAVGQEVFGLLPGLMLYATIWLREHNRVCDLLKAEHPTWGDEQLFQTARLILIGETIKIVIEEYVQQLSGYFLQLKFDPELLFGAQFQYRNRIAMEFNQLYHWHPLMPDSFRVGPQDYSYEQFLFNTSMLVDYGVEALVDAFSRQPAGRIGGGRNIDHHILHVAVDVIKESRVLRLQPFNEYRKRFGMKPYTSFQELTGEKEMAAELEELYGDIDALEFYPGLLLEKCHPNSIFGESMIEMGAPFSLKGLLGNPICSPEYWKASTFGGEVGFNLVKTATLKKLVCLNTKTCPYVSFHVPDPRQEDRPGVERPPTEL
The experiment is described as follows: Inhibition of ovine COX-1 assessed as decrease in prostaglandin production using arachidonic acid as substrate at 1 uM incubated with enzyme for 10 mins prior to substrate challenge by enzyme immunoassay.
Settings: not given
The procedure, abridged:
(§2)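 Ovine COX-1 EIA kit run in triplicate. Compounds were at 10^-5 to 10^-8 M. Enzyme and compound were incubated 10 min at 37 °C, then arachidonic acid was added for 2 min. The reaction was stopped with 1 M HCl and reduced with stannous chloride. Prostaglandins were quantified by AChE-tracer competitive EIA (18 h at room temperature, Ellman's reagent, read at 420 nm) against a 100% activity control.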
As for `O=C1/C(=C/c2coc3ccccc3c2=O)c2ccccc2N1c1c(Cl)cccc1Cl`, the inhibition stood at 75%.

Regarding `CC(C)c1ccc2occ(/C=C3/C(=O)N(c4c(Cl)cccc4Cl)c4ccccc43)c(=O)c2c1`, the inhibition worked out at 56%.

On to `O=C1Nc2ccccc2/C1=C/c1coc2ccccc2c1=O`, for which the inhibition came to 43%.

`O=C1/C(=C/c2coc3ccc(Br)cc3c2=O)c2ccccc2N1c1c(Cl)cccc1Cl`: the inhibition was 60%.

Take `O=C1Nc2ccccc2/C1=C/c1coc2ccc(Br)cc2c1=O`: the inhibition is 30.4%.

On to `CC1=NN(c2cccc(Cl)c2)C(=O)/C1=C/c1coc2c([N+](=O)[O-])cc(F)cc2c1=O`, for which the inhibition was determined as 18%.

Another experiment has as its system Mus musculus. The experiment is described as follows: Analgesic activity in Swiss albino mouse assessed as decrease in capsaicin-induced paw lickings at 25 mg/kg, ip administered 30 mins before capsaicin injection. The following applies: route intraperitoneal. Format: functional. The procedure, abridged:
(§3)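 Capsaicin […] was injected into the plantar surface of the right hind paw. Swiss albino mice (25–35 g, either sex, groups of 6) were pretreated i.p. 30 min beforehand; saline 0.5 mL was the control. Time spent licking and twitching was recorded over 10 min. Results are mean ± SEM (n = 6), analysed by one-way ANOVA with Tukey's test.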
On to `O=C(O)Cc1ccccc1Nc1c(Cl)cccc1Cl` [DICLOFENAC], for which the inhibition in vivo (as a rule, the percentage by which the read-out fell short of the control) at 25 mg/kg amounted to 68%.

A further experiment deals with T2, Prostaglandin G/H synthase 1 (Ovis aries, UniProt P05979).
T2 sequence (P05979 whole entry): T1 sequence (whole entry)
In words: Inhibition of ovine COX-1 assessed as decrease in prostaglandin production using arachidonic acid as substrate incubated with enzyme for 10 mins prior to substrate challenge by enzyme immunoassay.
Settings: not given
In a few lines: as §2
As to `O=C1/C(=C/c2coc3ccccc3c2=O)c2ccccc2N1c1c(Cl)cccc1Cl`, the IC50 (in general, the midpoint of a concentration-inhibition curve) was 0.0047 µM.

Turning to `CC(C)c1ccc2occ(/C=C3/C(=O)N(c4c(Cl)cccc4Cl)c4ccccc43)c(=O)c2c1`, the half-maximal inhibitory concentration (IC50) amounted to 0.65 µM.

For the compound `O=C1Nc2ccccc2/C1=C/c1coc2ccccc2c1=O`, the half-maximal inhibitory concentration (IC50) was found to be 1.35 µM.

Regarding `O=C1/C(=C/c2coc3ccc(Br)cc3c2=O)c2ccccc2N1c1c(Cl)cccc1Cl`, the IC50 was 0.63 µM.

On to `O=C1Nc2ccccc2/C1=C/c1coc2ccc(Br)cc2c1=O`, for which the half-inhibitory concentration (IC50) turned out to be 6.75 µM.

`CC1=NN(c2cccc(Cl)c2)C(=O)/C1=C/c1coc2c([N+](=O)[O-])cc(F)cc2c1=O`: the half-inhibitory concentration (IC50) is over 10 µM.

The target in the next experiment is T3, Prostaglandin G/H synthase 2 (Homo sapiens) (UniProt P35354).
T3 sequence (whole entry): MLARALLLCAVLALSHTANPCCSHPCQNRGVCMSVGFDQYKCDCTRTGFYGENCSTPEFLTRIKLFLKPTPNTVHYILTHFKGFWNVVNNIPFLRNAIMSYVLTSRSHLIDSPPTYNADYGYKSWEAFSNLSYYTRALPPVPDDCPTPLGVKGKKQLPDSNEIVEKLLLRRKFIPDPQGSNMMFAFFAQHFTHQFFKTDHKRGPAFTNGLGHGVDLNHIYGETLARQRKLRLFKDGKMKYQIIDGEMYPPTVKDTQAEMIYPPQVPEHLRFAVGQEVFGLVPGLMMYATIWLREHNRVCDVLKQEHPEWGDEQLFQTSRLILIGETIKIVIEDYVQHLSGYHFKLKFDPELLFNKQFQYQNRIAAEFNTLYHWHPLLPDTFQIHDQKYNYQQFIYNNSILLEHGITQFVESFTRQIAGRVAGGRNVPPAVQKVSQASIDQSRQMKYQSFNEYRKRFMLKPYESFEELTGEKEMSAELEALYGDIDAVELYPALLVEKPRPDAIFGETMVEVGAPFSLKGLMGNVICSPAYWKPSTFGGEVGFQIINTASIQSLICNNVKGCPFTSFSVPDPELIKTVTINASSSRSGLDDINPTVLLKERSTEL
Experiment: not given
Settings: not given
`O=C1Nc2ccccc2/C1=C/c1coc2ccccc2c1=O` displayed a Ka of 0.75 ×10⁴ /M.

`CC(=O)Oc1ccccc1C(=O)O` returned a Ka of 0.22 ×10⁴ /M.

As for `CCCCC/C=C\C/C=C\C/C=C\C/C=C\CCCC(=O)O`, the Ka came to 0.18 ×10⁴ /M.

For another experiment, the system named is Solanum tuberosum. In words: Inhibition of potato 5-LOX assessed as decrease in leukotriene production using arachidonic acid as substrate at 0.1 uM by enzyme immunoassay.
Settings: not given
In a few lines: as §1
`O=C1/C(=C/c2coc3ccccc3c2=O)c2ccccc2N1c1c(Cl)cccc1Cl`: the inhibition was 20%.

Take `CC(C)c1ccc2occ(/C=C3/C(=O)N(c4c(Cl)cccc4Cl)c4ccccc43)c(=O)c2c1`: the inhibition came out at 44.8%.

As to `O=C1Nc2ccccc2/C1=C/c1coc2ccccc2c1=O`, the inhibition was 22.4%.

As to `O=C1/C(=C/c2coc3ccc(Br)cc3c2=O)c2ccccc2N1c1c(Cl)cccc1Cl`, the inhibition is 37%.

Turning to `CC1=NN(c2cccc(Cl)c2)C(=O)/C1=C/c1coc2c([N+](=O)[O-])cc(F)cc2c1=O`, the inhibition was found to be 22.4%.

Molecular target in another experiment: not listed separately
In words: Inhibition of potato 5-LOX assessed as decrease in leukotriene production using arachidonic acid as substrate by enzyme immunoassay. Set-up: species or system Solanum tuberosum.
Settings: not given
The procedure, abridged: as §1
As for `CC(C)c1ccc2occ(/C=C3/C(=O)N(c4c(Cl)cccc4Cl)c4ccccc43)c(=O)c2c1`, the IC50 is 0.02 µM.

Regarding `O=C1/C(=C/c2coc3ccc(Br)cc3c2=O)c2ccccc2N1c1c(Cl)cccc1Cl`, the concentration for half-maximal inhibition (IC50) came to 10 µM.

For the compound `CC1=NN(c2cccc(Cl)c2)C(=O)/C1=C/c1coc2c([N+](=O)[O-])cc(F)cc2c1=O`, the IC50 stood at 7.4 µM.

Another experiment deals with T1, Prostaglandin G/H synthase 1 (Ovis aries). In words: Inhibition of ovine COX-1 assessed as decrease in prostaglandin production using arachidonic acid as substrate at 10 uM incubated with enzyme for 10 mins prior to substrate challenge by enzyme immunoassay.
Settings: not given
The procedure, abridged: as §2
`O=C1/C(=C/c2coc3ccccc3c2=O)c2ccccc2N1c1c(Cl)cccc1Cl`: the inhibition was 80.3%.

Consider `CC(C)c1ccc2occ(/C=C3/C(=O)N(c4c(Cl)cccc4Cl)c4ccccc43)c(=O)c2c1`, for which the inhibition was 64.6%.

On to `O=C1Nc2ccccc2/C1=C/c1coc2ccccc2c1=O`, for which the inhibition was 51.6%.

In the case of `O=C1/C(=C/c2coc3ccc(Br)cc3c2=O)c2ccccc2N1c1c(Cl)cccc1Cl`, the inhibition is 80.3%.

Regarding `O=C1Nc2ccccc2/C1=C/c1coc2ccc(Br)cc2c1=O`, the inhibition turned out to be 40.5%.

Turning to `CC1=NN(c2cccc(Cl)c2)C(=O)/C1=C/c1coc2c([N+](=O)[O-])cc(F)cc2c1=O`, the inhibition was 27.9%.

The next experiment concerns the target Prostaglandin G/H synthase 1 (Homo sapiens) (UniProt P23219).
Experiment: not given
Settings: not given
The compound `O=C1Nc2ccccc2/C1=C/c1coc2ccccc2c1=O` gave a Ka of 0.29 ×10⁴ /M.

Regarding `CC(=O)Oc1ccccc1C(=O)O`, the Ka is 0.93 ×10⁴ /M.

As to `CCCCC/C=C\C/C=C\C/C=C\C/C=C\CCCC(=O)O`, the Ka amounted to 0.39 ×10⁴ /M.

In another experiment the target is T1, Prostaglandin G/H synthase 1 (Ovis aries). The experiment is described as follows: Inhibition of ovine COX-1 assessed as decrease in prostaglandin production using arachidonic acid as substrate at 0.1 uM incubated with enzyme for 10 mins prior to substrate challenge by enzyme immunoassay.
Settings: not given
The procedure, abridged: as §2
Turning to `O=C1/C(=C/c2coc3ccccc3c2=O)c2ccccc2N1c1c(Cl)cccc1Cl`, the inhibition was 63%.

Regarding `CC(C)c1ccc2occ(/C=C3/C(=O)N(c4c(Cl)cccc4Cl)c4ccccc43)c(=O)c2c1`, the inhibition turned out to be 47%.

As for `O=C1Nc2ccccc2/C1=C/c1coc2ccccc2c1=O`, the inhibition was found to be 35%.

Take `O=C1/C(=C/c2coc3ccc(Br)cc3c2=O)c2ccccc2N1c1c(Cl)cccc1Cl`: the inhibition came out at 44.4%.

In the case of `O=C1Nc2ccccc2/C1=C/c1coc2ccc(Br)cc2c1=O`, the inhibition came to 20%.

Regarding `CC1=NN(c2cccc(Cl)c2)C(=O)/C1=C/c1coc2c([N+](=O)[O-])cc(F)cc2c1=O`, the inhibition was found to be 15%.

Another experiment addresses Prostaglandin G/H synthase 1 (Homo sapiens) (UniProt P23219). In words: Binding affinity to COX-1 (unknown origin) at 0.35 mM after 30 mins by [13C] NMR spectroscopy. The following applies: in the assay text read “[1H] NMR” for “[13C] NMR”. In a few lines: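 Compound was 0.35 mM in DMSO-d6, with 12 (0.08 mM) COX-1 or COX-2 added. Samples were incubated at 37 °C and 1H NMR spectra were recorded every 30 min. D2O exchange was used to assign NH signals.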
Regarding `O=C1Nc2ccccc2/C1=C/c1coc2ccccc2c1=O`, the outcome was Active.

A further experiment has as its system Mus musculus. In words: Analgesic activity in Swiss albino mouse assessed as decrease in capsaicin-induced paw lickings at 5 mg/kg, ip administered 30 mins before capsaicin injection. The following applies: route intraperitoneal. Type of experiment: functional. In a few lines: as §3
`O=C1Nc2ccccc2/C1=C/c1coc2ccccc2c1=O`: the inhibition in vivo at 5 mg/kg is 76%.

Another experiment deals with Mus musculus. In words: Analgesic activity in Swiss albino mouse assessed as decrease in capsaicin-induced paw lickings at 10 mg/kg, ip administered 30 mins before capsaicin injection. Set-up: dose 10 mg/kg.
Settings: not given
Format: functional, organism-based. In a few lines: as §3
Take `O=C1Nc2ccccc2/C1=C/c1coc2ccccc2c1=O`: the inhibition entry was “Active”.
